Screening data from PubChem.
An excerpt weighted towards active compounds, which were near 4.2% of everything screened.
Rad51 HR inh: human RAD51 strand exchange inhibitors, primary screen, biochemical, fluorescence | DNA repair protein RAD51 homolog 1 (Homo sapiens), Q06609 | hRad51 DNA strand exchange, fluorescence dequenching | inhibition, % at 10 µM | 200,000 compounds, 0.085% hits | AID 1385, 2008;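 active = inhibition above 40% at the single screening dose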;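 also: 0% = DMSO control wells and 100% = blanks with heterologous ssDNA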
Target sequence (Q06609 whole entry, looked up): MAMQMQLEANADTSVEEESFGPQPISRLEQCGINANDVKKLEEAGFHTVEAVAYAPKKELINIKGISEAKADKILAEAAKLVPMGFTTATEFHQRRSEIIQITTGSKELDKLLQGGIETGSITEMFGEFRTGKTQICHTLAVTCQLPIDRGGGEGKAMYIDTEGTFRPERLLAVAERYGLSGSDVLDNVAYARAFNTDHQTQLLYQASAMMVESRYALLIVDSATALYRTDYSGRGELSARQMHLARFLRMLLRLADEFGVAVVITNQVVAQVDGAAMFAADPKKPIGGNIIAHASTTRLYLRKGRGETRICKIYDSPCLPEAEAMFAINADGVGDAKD
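Assay system: Human Rad51 nucleoprotein filaments preassembled on unlabelled ssDNA | Reagent: Donor/quencher-labelled 47-bp dsDNA substrate | Doses: One concentration, 10 µM final | Times: 37 °C 15-min filament assembly, 30-min compound preincubation, 15-min exchange | Technique: Fluorescein emission 520 nm, excitation 485 nm | Benchmarks: Plate control and blank wells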
KCC2 mod: KCC2 cotransporter modulators, thallium flux, primary screen, cell-based, HEK293 KCC2, FluoZin-2 fluorescence, MLSMR; KCC2 cells, thallium flux FluoZin-2 fluorescence; 190,000 compounds, 2.2% hits; AID 1456, 2008; B-score of Tl+ flux slope (higher = more flux/activation; lower = inhibition) at 10 µM;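 active = thallium flux slope and its plate-corrected score both differing from the plate sample mean at a set confidence after two filtering rounds, in either direction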;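 also: slope of fluorescence scaled to starting intensity during 10 to 20 s after thallium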
SKKanGAS inh: S. pyogenes SKKanGAS growth inhibitors in kanamycin, primary screen, streptokinase expression inhibitor project, SKKanGAS strain, BacTiter-Glo luminescence. 6 h. 300,000 compounds, 1.3% hits. inhibition, % at 7.5 µM. AID 1662, 2009;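 active = mean replicate score, as percent of positive control median, at least 50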;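 also: strain carries kanamycin resistance gene driven by streptokinase promoter and grows in 40 µg/ml kanamycin; loss of luminescence reflects streptokinase promoter inhibition or plain growth inhibition; 0% = median of DMSO wells and 100% = positive control at its reference dose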
Insulin prom up: insulin promoter activators in MIN6 cells, imaging, high-content screening, mouse beta cells; MIN6 insulin promoter-GFP reporter; stronger effect = higher value; AID 1625, 2009; z-score at 5 µM; 190,000 compounds, 0.3% hits;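 active = z-score above 3 at 5 µM with at least 500 cells counted in the well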
WT yeast gro inh: growth inhibition of WT strain, primary screen, mitochondrial fusion inhibitor project, WT and mutant strains, chemical genetic; mitochondrial fusion phenotypic screen; 190,000 compounds, 2.1% hits; inhibition, % at 10 µM; in the data active = inhibition above about 58%; tested in S. cerevisiae
Autophagy mod: autophagy modulators in MEF cells, primary screen, imaging, high-content, MEF GFP-LC3. MEF GFP-LC3 puncta imaging; test concentration mostly 10 µM. calls only at 10 µM (by protocol). 190,000 compounds, 0.98% hits. AID 463193, 2010;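 active = percentage of spot-positive cells more than 3 SD above its plate mean, without a fluorescence outlier flag or 80% toxicity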;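 also: spot-positive cell cutoff set from DMSO-treated cells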
* marks the source's active call; other numbers are inactive results; i = inactive; ? = inconclusive; nt = no result given; + = active, no number.

SMILES	Rad51 HR inh	KCC2 mod	SKKanGAS inh	Insulin prom up	WT yeast gro inh	Autophagy mod
O=C(c1cnn2c(C(F)(F)F)cc(-c3ccc(F)cc3)nc12)N1CCc2ccccc2C1	nt	nt	62*	nt	nt	nt
COc1cccc(NC(=S)N2CCN(C(c3ccccc3)c3ccccc3)CC2)c1	-41	-1.2	7	-1.2	49	i
Cc1cc(Cl)ccc1NC(=S)NCCC(c1ccccc1)c1ccccc1	-3	nt	66*	-0.57	74*	i
COc1cc2[nH]c(=O)n(Cc3ccc(C(=O)N4CCC(N5CCCCC5)CC4)cc3)c(=O)c2cc1OC	nt	nt	8	nt	nt	nt
COc1ccc(Nc2ncccc2C(=O)Nc2ccccc2)cc1	1	nt	7	1.1	23	+
Cc1sc2ncn(CC(=O)NCC3COc4ccccc4O3)c(=O)c2c1S(=O)(=O)N1CCCCC1 (centres undefined)	nt	-0.13	-5	-0.17	-10	i
CN(C)CCNC(=O)Cn1ccc2cc(S(=O)(=O)N3CCCCCC3)ccc21	nt	nt	0	nt	nt	nt
COC(=O)c1ccc(C)c(NS(=O)(=O)c2ccc(OC)cc2)c1	-10	nt	5	-1.5	16	+
Cc1ccc(C(=O)/C=C/c2ccccc2[N+](=O)[O-])cc1	4	0.44	-5	-0.04	-11	i
O=S(=O)(Nc1nc2ccccc2nc1Cl)c1ccccc1	1	0.78	2	1.2	-2	i
CC(C)Cc1nnc(NC(=O)CCC(=O)N2CCN(c3ccccc3F)CC2)s1	nt	nt	-2	nt	nt	nt
Cc1ccccc1C(=O)N/N=C/c1ccc([N+](=O)[O-])s1	9	5.2*	11	nt	12	i
Cc1ccc(NC(=O)CCNC(=O)c2ccc(Cl)cc2)nc1	nt	nt	-17	nt	nt	nt
O=C(O)C1CCCCC1C(=O)Nc1ccc(F)cc1F (centres undefined)	nt	0.0041	5	0.2	97*	i
COc1ccc(C(=O)/C=C/c2cc(OC)c(O)c(OC)c2)c(F)c1	1	-1.4	-2	nt	17	i
O=C(c1ccc(Cl)cc1)N1CCC(O)(CSc2ccc(Cl)cc2)CC1	5	-0.49	10	nt	61*	i
Cc1ccc(/C(=N\O)c2oc3c(C)c4oc(=O)cc(C)c4cc3c2C)cc1	nt	0.52	36	?	70*	i
COc1ccc(C(=O)N/N=C(\C)c2ccccn2)cc1OC	nt	nt	38	nt	nt	nt
S=c1[nH]nc(-c2ccncc2)n1/N=C/C=C/c1ccco1	-17	0.25	9	-0.48	8	i
Cc1c(Cl)cccc1-c1ccc(CNCc2ccccn2)o1	nt	nt	83*	nt	nt	nt
Cc1cc(C)n(Cc2cccc(C(=O)N/N=C/c3cccnc3)c2)n1	nt	nt	-1	nt	nt	nt
N#C/C(C(=O)NCCc1ccccc1)=C1/N=C(NC(=O)c2cccs2)c2ccccc21	-10	-0.0045	-4	0.49	20	+
Cc1nn(-c2ccc(Cl)cc2)c(Cl)c1/C=N/NC(=O)c1ccc(NS(=O)(=O)c2cccs2)cc1	nt	nt	63*	nt	nt	nt
Cc1cc(C)cc(NC(=S)NCc2ccc3[nH]c4c(c3c2)CCCC4)c1	nt	-0.37	18	-1.4	72*	i
CC(NC(=S)Nc1ccc(OC(F)F)c(Cl)c1)C(C)(C)C (centres undefined)	4	-0.61	27	0.37	47	i
SMILES	Rad51 HR inh	KCC2 mod	SKKanGAS inh	Insulin prom up	WT yeast gro inh	Autophagy mod
Cc1cc(O)c(C=O)c2c1C(=O)Oc1c(CO)c(O)c3c(c1O2)C(O)OC3=O (centres undefined)	66*	0.21	nt	0.26	7	i
CN(C)c1cc[n+](CC(=O)Nc2ccc(Oc3ccccc3)cc2)cc1	nt	-0.041	-3	-0.61	76*	i
COc1ccc2nc3ccccc3nc2c1NC(=O)c1ccc(Cl)cc1Cl	i	i	-7	1.4	0	+
Cc1cc(N2CCN(S(=O)(=O)c3ccc(Cl)c(Cl)c3)CC2)c2ccccc2n1	-7	0.053	10	0.17	69*	i
Cc1ccc(C)c(NC(=O)Cn2nnc(-c3ccc(N4CCOCC4)cc3)n2)c1	7	0.91	-2	-0.09	-13	+
Nc1ncn(C23CC4CC(CC(C4)C2)C3)n1	-8	-0.78	2	-0.06	0	i
O=C(Nc1ccc2c(c1)OCO2)C1CCN(C(=O)c2ccc(Br)cc2)CC1	41*	0.55	5	-0.15	5	i
CCc1cc2c(=O)n(-c3ccc(C)cc3)cnc2s1	-3	-0.21	1	1.5	-14	i
C/C(=N\NC(=O)Cn1nc(C)cc1C)c1ccc([N+](=O)[O-])cc1	-8	0.51	0	-0.06	nt	nt
Cc1cc(C)c(C)c(S(=O)(=O)N2CCN(C)CC2)c1C	1	0.0062	nt	-0.78	-3	+
CCn1c(SC(C)C(=O)O)nc2sc3c(c2c1=O)CCC3 (centres undefined)	-11	26*	nt	0.32	-6	i
CCCCCOc1ccc(C(C)(O)C(CN2CCOCC2)c2ccccc2)cc1 (centres undefined)	nt	nt	6	nt	nt	nt
COc1ccc(-c2ccc([C@H]3[C@@H]4C=CCC[C@@]4(C)C(=O)N3Cc3ccccc3)c(F)c2)cc1	-3	0.24	58*	nt	nt	nt
COc1cccc(NC(=S)NCc2ccccc2)c1	nt	nt	-7	nt	nt	nt
Cc1ccc(N2C(=O)C3CC(c4ccccc4)=C4C5C=CC(C6C(=O)N(c7ccc(C)cc7)C(=O)C56)C4C3C2=O)cc1 (centres undefined)	7	-0.53	65*	-0.53	-11	i
Brc1ccc(Nc2ncnc3[nH]ncc23)cc1	7	-0.16	52*	-0.48	nt	nt
Cc1cc(/C=N/n2c(COc3ccccc3C)nc3ccccc3c2=O)c(O)c([N+](=O)[O-])c1	-4	-1.3	52*	2.9	27	i
CCc1sc(C(=O)Nc2cc(Cl)ccc2N2CCCCC2)cc1C	0	-1.7	9	nt	3	i
Oc1c(C(Nc2nc3ccccc3s2)c2ccco2)ccc2cccnc12 (centres undefined)	-5	nt	107*	-3.9	-9	i
COc1ccccc1-n1c(=O)c(C#N)c(-c2ccc([N+](=O)[O-])cc2)c2cc(C(=O)c3cc(F)ccc3O)cnc21	-8	0.26	15	-0.56	-11	i
CCn1c2ccccc2c2nnc(NN)nc21	6	1.3	10	0.81	-9	i
CC(C)(C)[C@@H]1CCC(=O)N(CC[C@H](Sc2ccccc2)c2ccccc2)CC1	nt	nt	79*	nt	nt	nt
COC(=O)c1sccc1S(=O)(=O)NCc1ccc(S(N)(=O)=O)cc1	nt	nt	15	nt	nt	nt
O=C(Nc1ccc(-c2csc(Nc3ccccc3)n2)cc1)c1cccc(C(F)(F)F)c1	-4	0.26	65*	-1.7	nt	nt
O=C(O)c1cn(-c2ccccc2)nc1-c1ccc(Cl)cc1	0	-3.8*	5	nt	nt	i
O=C(NC(C(=O)N/N=C/c1cccnc1)c1n[nH]c(=O)c2ccccc12)c1ccccc1 (centres undefined)	-2	0.89	-4	-0.74	nt	nt
O=C(O)CCc1ccc(-c2ccc(F)cc2)n1Cc1ccco1	-9	-0.93	15	-0.75	63*	i
